The values below come from ChEMBL document CHEMBL4376888, “Discovery of Potent, Selective, and Direct Acid Sphingomyelinase Inhibitors with Antidepressant Activity” (J Med Chem, 2020).

Series [1] deals with Rattus norvegicus. In words: In vivo inhibition of acid sphingomyelinase in Sprague-Dawley rat model of reserpine-induced depression assessed as reduction in enzyme activity in cerebral cortex at 24 mg/kg, ip administered twice daily for 2 weeks measured post-last dose by NBD-sphingomyelin substrate-based fluorescence assay (reference value: 53%). On the set-up: scale not given: the % may be the effect or the level left.

A short description of series [2]: Drug concentration in Sprague-Dawley rat brain at 48 mg/kg, ip after 4 hrs by LC-MS/MS analysis. The format is ADME, organism-based. The conditions noted are these: read-out: Drug uptake. A digest of the protocol:
(§1)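 Nine female SD rats, three per time point, single ip dose of 48 mg/Kg. At 0.5, 2 and 4 h rats were anesthetized with CO2. Heart blood was taken into EDTA-K2 and centrifuged 1500 g, 10 min, for plasma. Brain was weighed and homogenized 1:5 in 20% methanol-water. LC-MS/MS on a C18 column. Mean of 3.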

Series [3] relates to Rattus norvegicus. In words: Antidepressant activity in ip dosed Sprague-Dawley rat model of reserpine-induced depression assessed as increase in sugar consumption treated twice daily for 2 weeks measured after 2 days of […] followed by 20 hrs water depletion and fasting by sugar water preference test. It counts as functional, organism-based. The method, boiled down: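 Reserpine model (4 mg/Kg ip daily) in female SD rats, treated ip twice daily for two weeks in DMSO/Tween 80/glucose vehicle. Drinking water replaced with 10% sucrose for 48 h, then food and water withheld for 20 h. Rats then given 10% sucrose and intake volume measured. n=8, mean ± SD.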

The test system of another series is NIH3T3. In words: Cytotoxicity against mouse NIH/3T3 cells assessed as reduction in cell viability after 24 hrs by MTT assay. The format is cell-based. The note with it: Mus musculus, NIH3T3, 24 h. A digest of the protocol: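 NIH3T3 cells in DMEM with 10 % FBS at 37 °C, 5 % CO₂, grown overnight, then inhibitor added for 24 h; viability read by MTT.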
Series [4] concerns the target T1, Sphingomyelin phosphodiesterase (Homo sapiens, UniProt P17405).
T1 sequence (P17405 whole entry): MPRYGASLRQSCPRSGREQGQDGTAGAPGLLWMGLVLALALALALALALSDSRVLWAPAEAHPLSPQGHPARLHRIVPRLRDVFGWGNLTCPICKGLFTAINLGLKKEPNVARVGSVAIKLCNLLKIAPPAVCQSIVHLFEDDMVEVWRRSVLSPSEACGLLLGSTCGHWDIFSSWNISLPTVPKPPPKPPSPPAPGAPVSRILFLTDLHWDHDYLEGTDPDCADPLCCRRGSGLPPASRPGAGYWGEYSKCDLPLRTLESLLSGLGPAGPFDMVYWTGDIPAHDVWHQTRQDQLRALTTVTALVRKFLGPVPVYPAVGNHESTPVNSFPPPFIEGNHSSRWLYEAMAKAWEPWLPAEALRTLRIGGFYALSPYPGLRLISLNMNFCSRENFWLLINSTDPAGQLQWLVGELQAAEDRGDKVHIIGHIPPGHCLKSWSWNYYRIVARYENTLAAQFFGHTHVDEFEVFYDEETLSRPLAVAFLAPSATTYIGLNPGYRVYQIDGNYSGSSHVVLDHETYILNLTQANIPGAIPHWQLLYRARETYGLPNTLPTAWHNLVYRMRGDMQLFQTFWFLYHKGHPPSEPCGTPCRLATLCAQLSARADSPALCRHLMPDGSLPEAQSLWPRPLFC
In words: Inhibition of human Huh7 cell derived acid sphingomyelinase using NBD-sphingomyelin as substrate after 30 mins by fluorescence based assay. A digest of the protocol:
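Cultured cells were lysed in 25 mM Tris-HCl pH 7.4, 5 mM EDTA, sonicated and cleared at 300 g. 400 μg protein incubated with NBD-sphingomyelin in 100 mM sodium acetate pH 4.7, 1% Triton X-100, 40 mM CaCl2, 100 μM ZnCl2. Inhibitors added in DMSO, 37 °C, 30 min. Stopped with chloroform/methanol 2:1; NBD-ceramide fluorescence after TLC.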

Series [5] relates to Rattus norvegicus. In words: In vivo inhibition of acid sphingomyelinase in Sprague-Dawley rat model of reserpine-induced depression assessed as residual enzyme activity in hippocampus at 24 mg/kg, ip administered twice daily for 2 weeks measured post-last dose by NBD-sphingomyelin substrate-based fluorescence assay (reference value: 73%). The format is functional. The method, boiled down:
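Cortex and hippocampus taken from half brain of reserpine-model rats treated ip twice daily for two weeks. Total protein by BCA. ASM assay on 300 μg protein with 4 μg NBD-sphingomyelin, run as the in vitro assay. NBD-ceramide fluorescence on TLC, expressed relative to normal control set at 100%. n=5, mean ± SD.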

For series [6], the system named is Rattus norvegicus. In words: Antidepressant activity in Sprague-Dawley rat model of reserpine-induced depression assessed as reduction in total time spent in center at 6 to 24 mg/kg, ip administered twice daily for 2 weeks measured for 5 mins by open field test. It counts as functional, organism-based. The method, boiled down: (§2)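 Female SD rats (6-8 weeks, 200 g) given reserpine 4 mg/Kg ip daily to induce depression; test agent in 5% DMSO, 2% Tween 80, 5% glucose, ip twice daily for two weeks. Open field: 100×100 cm box, 25 squares, walls about 42 cm, tested 7:30–12:00. Rat placed in central square; centre time, grid crossings, rearing and grooming recorded over 5 min. n=8, mean ± SD.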

Series [7] is described as follows: Drug concentration in Sprague-Dawley rat plasma at 48 mg/kg, ip after 4 hrs by LC-MS/MS analysis. The format is ADME, organism-based. A digest of the protocol: as §1
Series [8] is described as follows: Drug concentration in Sprague-Dawley rat plasma at 48 mg/kg, ip after 2 hrs by LC-MS/MS analysis. The format is ADME, organism-based. A digest of the protocol:
as §1

The test system of series [9] is Rattus norvegicus. The experiment in a line: Antidepressant activity in Sprague-Dawley rat model of reserpine-induced depression assessed as increase in times passing the grid at 6 to 24 mg/kg, ip administered twice daily for 2 weeks measured for 5 mins by open field test. The format is functional, organism-based. A digest of the protocol:
as §2

For series [10], the system named is Rattus norvegicus. The experiment in a line: Antidepressant activity in Sprague-Dawley rat model of reserpine-induced depression assessed as increase in frequency of upright at 6 to 24 mg/kg, ip administered twice daily for 2 weeks measured for 5 mins by open field test. The format is functional, organism-based. The method, boiled down: as §2
In series [11] the test system is Rattus norvegicus. The experiment in a line: Antidepressant activity in Sprague-Dawley rat model of reserpine-induced depression assessed as increase in grooming frequency at 6 to 24 mg/kg, ip administered twice daily for 2 weeks measured for 5 mins by open field test. The format is functional, organism-based. The method, boiled down: as §2
The nature of series [12]: Drug uptake in human CMEC/D3 cells at 40 uM after 0.5 to 4 hrs by HPLC analysis. It counts as ADME, cell-based. The conditions noted are these: hcmec/d3, 40 µM. The method, boiled down:
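hCMEC/D3 cells seeded at 2×10^5/well and grown to 80%. Compound added at a final 40 μM; serum-free medium as control. At time points, cells washed with ice-cold PBS, lysed on ice 30 min, spun 12000 rpm, 4 °C, 15 min. Lysate protein by BCA and compound content measured; uptake rate = lysate concentration/dose concentration. n=3.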

Series [13] is described as follows: Ratio of drug uptake in Sprague-Dawley rat brain to plasma at 48 mg/kg, ip after 4 hrs by LC-MS/MS analysis. It counts as ADME, organism-based. The note with it: read-out: BPR. The method, boiled down:
as §1

A short description of series [14]: Drug concentration in Sprague-Dawley rat brain at 48 mg/kg, ip after 2 hrs by LC-MS/MS analysis. The format is ADME, organism-based. The conditions noted are these: read-out: Drug uptake. The method, boiled down:
as §1

For series [15], the system named is Rattus norvegicus. In words: Reversal of reserpine-induced inhibition of neurogenesis in ip dosed Sprague-Dawley rat hippocampus administered twice daily for 2 weeks by EDU-incorporation assay. The format is functional, organism-based. A digest of the protocol:
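Rats given EDU 8 mg/kg twice in 1 day and sacrificed 96 h later. Brains shock-frozen and sectioned, washed with 2 mg/mL glycine and PBS, stained with 1X Click-iT solution for 30 min, washed with 0.5% Triton X-100. Counterstained with 1X Hoechst 33342 for 30 min, then imaged by fluorescence microscopy. n=5.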

The structures appear in SMILES notation. Activity calls are given as the source filed them. No cut-off for these calls is given here.

Turning to `O=C(NO)c1cc(OCc2ccc(-c3ccc(Cl)cc3)cc2)no1`, the Activity in the series with Rattus norvegicus [1] is 27%; in the series with Rattus norvegicus [3], “Dose-dependent effect”; in the series with Rattus norvegicus [5], 33%; in the series on Rattus norvegicus [15] it was “Dose-dependent effect”. The concentration at 4 h stood at 1300 ng/g in [2] and 144 ng/mL in series [7]. For the same compound, the results for the IC50 (in the series with NIH3T3; in [4]) were 161 µM and 320 nM, respectively. The result in the series with Rattus norvegicus [6], with Rattus norvegicus [9], in the series on Rattus norvegicus [10] and in the series with Rattus norvegicus [11] was Active. The concentration at 2 h in series [8] was determined as 762 ng/mL; in [14], 4760 ng/g. For the same compound, in [12], the Drug uptake result is recorded as “Active”. The Kp at 4 h in [13] was 9.55.

Usually IC50 stands for the concentration that inhibits the measured activity by half.
